From ChEMBL document CHEMBL1143753, “Synthesis and antimicrobial activity of some new thiazolyl thiazolidine-2,4-dione derivatives” (2007)
In brackets after ≈: the same amount, converted by molar mass.

How the values were obtained:
Type in all cases: functional
Staphylococcus aureus [1] = experiment: Antibacterial activity against methicillin-resistant Staphylococcus aureus isolate after 24 hrs
In short: (§1)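 Compounds were dissolved in dimethylformamide/propyleneglycol (0.5:9.5) and serially diluted twofold in Mueller–Hinton broth at pH 7.4, from 100 down to 0.78. Inocula came from 24 h broth cultures grown at 37 °C, with a final inoculum of 10⁵ CFU/ml. Tubes were incubated for 24 h at 37 °C alongside inoculated-broth and solvent controls. The MIC was read as the last tube showing no growth.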

Staphylococcus aureus [2] = experiment: Antibacterial activity against methicillin-resistant Staphylococcus aureus ATCC 43300 after 24 hrs; conditions: ATCC 43300, 24 h; in short: as §1
Candida albicans = experiment: Antifungal activity against Candida albicans ATCC 10145 after 48 hrs; conditions: ATCC 10145, 48 h
In short: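 Yeast maintained in Sabouraud dextrose broth, 24 h at 25 °C; testing by twofold serial dilution in Sabouraud dextrose broth, pH 7.4, final inoculum 10⁴ CFU/ml. Compounds in dimethylformamide/propyleneglycol (0.5:9.5), diluted in medium from 100 to 0.78 (100, 50, 25, 12.5, 6.25, 3.12, 1.56, 0.78).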

Staphylococcus aureus [3] = experiment: Antibacterial activity against Staphylococcus aureus ATCC 25923 after 24 hrs; conditions: ATCC 25923, 24 h; in short: as §1
Escherichia coli = experiment: Antibacterial activity against Escherichia coli ATCC 23556 after 24 hrs; conditions: ATCC 23556, 24 h
In short: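 Twofold serial broth dilution in Mueller–Hinton broth, pH 7.4; compounds dissolved in dimethylformamide/propyleneglycol (0.5:9.5), diluted in medium from 100 down to 0.78 (100, 50, 25, 12.5, 6.25, 3.12, 1.56, 0.78). Inoculum 10⁵ CFU/ml from 24 h broth cultures. Incubated 24 h at 37 °C; MIC taken as last tube without growth. Inoculated broth-only tubes as controls.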

| SMILES | MIC (Staphylococcus aureus [1]) [µg/mL] | MIC (Staphylococcus aureus [2]) [µg/mL] | MIC (Candida albicans) [µg/mL] | MIC (Staphylococcus aureus [3]) [µg/mL] | MIC (Escherichia coli) [µg/mL] |
| --- | --- | --- | --- | --- | --- |
| O=C(CN1C(=O)S/C(=C\c2sc(Cl)nc2Cl)C1=O)c1ccc([N+](=O)[O-])cc1 | 12.5 (≈ 28.1 µM) | 12.5 (≈ 28.1 µM) | 6.25 (≈ 14.1 µM) | 12.5 (≈ 28.1 µM) | 25 (≈ 56.3 µM) |
| O=C(CN1C(=O)S/C(=C\c2sc(Cl)nc2Cl)C1=O)c1ccc(F)cc1 | 6.25 (≈ 15 µM) | 6.25 (≈ 15 µM) | 12.5 (≈ 30 µM) | 6.25 (≈ 15 µM) | 6.25 (≈ 15 µM) |
| O=C(CN1C(=O)S/C(=C\c2sc(Cl)nc2Cl)C1=O)c1ccc(Cl)cc1 | 6.25 (≈ 14.4 µM) | 6.25 (≈ 14.4 µM) | 6.25 (≈ 14.4 µM) | 6.25 (≈ 14.4 µM) | 25 (≈ 57.6 µM) |
| O=C(CN1C(=O)S/C(=C\c2sc(Cl)nc2Cl)C1=O)c1ccc(Br)cc1 | 12.5 (≈ 26.1 µM) | 6.25 (≈ 13.1 µM) | 6.25 (≈ 13.1 µM) | 12.5 (≈ 26.1 µM) | 6.25 (≈ 13.1 µM) |
| O=C1S/C(=C\c2sc(Cl)nc2Cl)C(=O)N1Cc1ccc(F)cc1 | 6.25 (≈ 16.1 µM) | 6.25 (≈ 16.1 µM) | 12.5 (≈ 32.1 µM) | 6.25 (≈ 16.1 µM) | 25 (≈ 64.2 µM) |
| O=C1S/C(=C\c2sc(Cl)nc2Cl)C(=O)N1Cc1ccc(Cl)cc1 | 6.25 (≈ 15.4 µM) | 6.25 (≈ 15.4 µM) | 6.25 (≈ 15.4 µM) | 6.25 (≈ 15.4 µM) | 25 (≈ 61.6 µM) |
| O=C1S/C(=C\c2sc(Cl)nc2Cl)C(=O)N1Cc1ccc(Cl)cc1Cl | 12.5 (≈ 28.4 µM) | 12.5 (≈ 28.4 µM) | 6.25 (≈ 14.2 µM) | 12.5 (≈ 28.4 µM) | 25 (≈ 56.8 µM) |
| O=C1S/C(=C\c2sc(Cl)nc2Cl)C(=O)N1Cc1ccc([N+](=O)[O-])cc1 | 12.5 (≈ 30 µM) | 6.25 (≈ 15 µM) | 12.5 (≈ 30 µM) | 6.25 (≈ 15 µM) | 25 (≈ 60.1 µM) |
| O=C(CN1C(=O)S/C(=C\c2sc(Cl)nc2Cl)C1=O)c1ccc(Cl)cc1Cl | 12.5 (≈ 26.7 µM) | 12.5 (≈ 26.7 µM) | 12.5 (≈ 26.7 µM) | 12.5 (≈ 26.7 µM) | 25 (≈ 53.4 µM) |
| O=C1S/C(=C\c2sc(Cl)nc2Cl)C(=O)N1Cc1ccccc1 | 12.5 (≈ 33.7 µM) | 6.25 (≈ 16.8 µM) | 6.25 (≈ 16.8 µM) | 12.5 (≈ 33.7 µM) | 25 (≈ 67.3 µM) |
| O=C1S/C(=C\c2sc(Cl)nc2Cl)C(=O)N1Cc1ccc(Br)cc1 | 6.25 (≈ 13.9 µM) | 12.5 (≈ 27.8 µM) | 6.25 (≈ 13.9 µM) | 6.25 (≈ 13.9 µM) | 25 (≈ 55.5 µM) |
| O=C(CN1C(=O)S/C(=C\c2sc(Cl)nc2Cl)C1=O)c1ccccc1 | 6.25 (≈ 15.7 µM) | 6.25 (≈ 15.7 µM) | 12.5 (≈ 31.3 µM) | 6.25 (≈ 15.7 µM) | 25 (≈ 62.6 µM) |
| O=C(CN1C(=O)S/C(=C/c2sc(Cl)nc2Cl)C1=O)c1ccc(Cl)cc1 | 6.25 (≈ 14.4 µM) | 12.5 (≈ 28.8 µM) | 6.25 (≈ 14.4 µM) | 12.5 (≈ 28.8 µM) | 50 (≈ 115 µM) |
| O=C(CN1C(=O)S/C(=C/c2sc(Cl)nc2Cl)C1=O)c1ccc(Cl)cc1Cl | 12.5 (≈ 26.7 µM) | 12.5 (≈ 26.7 µM) | 12.5 (≈ 26.7 µM) | 12.5 (≈ 26.7 µM) | 25 (≈ 53.4 µM) |
| CC1(C)S[C@@H]2[C@H](NC(=O)[C@H](N)c3ccccc3)C(=O)N2[C@H]1C(=O)O [AMPICILLIN] | 1.56 (≈ 4.46 µM) | 1.56 (≈ 4.46 µM) | – | 6.25 (≈ 17.9 µM) | 25 (≈ 71.5 µM) |
| Clc1ccc(COC(Cn2ccnc2)c2ccc(Cl)cc2Cl)c(Cl)c1 (stereo unspecified) [MICONAZOLE] | – | 6.25 (≈ 15 µM) | 25 (≈ 60.1 µM) | – | – |
